The values below come from ChEMBL document CHEMBL1921679, “Synthesis and biological evaluation of novel pyrimidine derivatives as sub-micromolar affinity ligands of GalR2” (Bioorg Med Chem Lett, 2011).

The structures appear in SMILES notation. pIC50: −log10 of the molar value.

As usually defined, the pIC50 is −log10 of the IC50, conventionally taken in molar units. A lower pIC50 goes with a high IC50. Broadly, the inhibition is the percentage by which the read-out fell short of the control. Low values mean a weak effect, high ones a strong effect.

In test [1] the target is T1, Galanin receptor type 1 (Homo sapiens, UniProt P47211).
T1 sequence (P47211 whole entry): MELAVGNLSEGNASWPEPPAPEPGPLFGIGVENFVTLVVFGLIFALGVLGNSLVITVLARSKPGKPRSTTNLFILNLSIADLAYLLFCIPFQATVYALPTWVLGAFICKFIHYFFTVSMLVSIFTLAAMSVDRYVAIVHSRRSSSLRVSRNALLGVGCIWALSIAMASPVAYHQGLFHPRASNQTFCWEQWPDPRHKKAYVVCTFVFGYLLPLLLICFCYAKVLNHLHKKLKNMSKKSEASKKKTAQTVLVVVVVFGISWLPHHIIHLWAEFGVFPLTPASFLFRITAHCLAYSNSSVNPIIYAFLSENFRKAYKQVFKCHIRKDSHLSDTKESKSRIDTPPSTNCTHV
The test is described as follows: Displacement of [125I]galanin from GalR1 at 100 uM by gamma counting. In general terms: In a radioligand displacement assay an active substance lowers the binding of a labelled ligand.

In test [2] the target is T2, Galanin receptor type 2 (Homo sapiens, UniProt O43603).
T2 sequence (O43603 whole entry): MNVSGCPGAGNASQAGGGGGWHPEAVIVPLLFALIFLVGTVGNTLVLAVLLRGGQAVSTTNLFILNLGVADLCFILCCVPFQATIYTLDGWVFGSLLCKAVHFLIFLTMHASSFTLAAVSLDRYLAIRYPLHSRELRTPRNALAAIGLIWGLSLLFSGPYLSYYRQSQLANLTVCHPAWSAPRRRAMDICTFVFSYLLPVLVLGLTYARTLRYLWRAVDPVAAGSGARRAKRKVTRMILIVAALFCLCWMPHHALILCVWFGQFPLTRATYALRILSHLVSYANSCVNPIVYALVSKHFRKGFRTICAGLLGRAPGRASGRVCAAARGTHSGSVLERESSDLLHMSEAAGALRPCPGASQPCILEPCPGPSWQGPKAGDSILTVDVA
The test is described as follows: Displacement of [125I]galanin from GalR2 at 100 uM by gamma counting.

Test [3] concerns the target T1, Galanin receptor type 1. The test is described as follows: Displacement of [125I]galanin from GalR1 by gamma counting. An outline of the steps:
(§1)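 Full-curve competition over 10 nM–100 μM, with a rat galanin control on every plate. Compounds were diluted in 20% DMSO. Membranes were GalR1 2.5 μg or GalR2 5 μg, with 125I porcine galanin at 0.1 nM (GalR1) or 0.15 nM (GalR2), 1 h at room temperature. Filtration, washing and γ-counting followed. IC50 came from a nonlinear one-site competition fit, reported only when the curve bottom fell below 35% of total binding.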

Test [4] addresses T3, Galanin receptor type 2 (Homo sapiens) (UniProt O43603).
T3 sequence (whole entry): T2 sequence (O43603 whole entry)
The test is described as follows: Displacement of [125I]galanin from GalR2 at 1 uM by gamma counting. In short, it runs like this:
(§2)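 Single-point screen at 1 and 10 μM, in duplicate, with two screens per receptor. Final 125I porcine galanin was 0.1 nM (GalR1) or 0.15 nM (GalR2). Incubation 1 h, room temperature. Filtration through PEI-treated glass fibre, cold PBS/Triton washes, γ-counting.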

Test [5] concerns the target T3, Galanin receptor type 2 (Homo sapiens). The test is described as follows: Displacement of [125I]galanin from GalR2 at 10 uM by gamma counting. An outline of the steps:
as §2

For test [6], the target named is T2, Galanin receptor type 2. The test is described as follows: Displacement of [125I]galanin from GalR2 by gamma counting. In short, it runs like this: as §1

In the case of `COc1ccc(Nc2nc(Nc3ccc(OC)c(F)c3)cc(N3CCC(C)CC3)n2)cc1`, the IC50 result at Galanin receptor type 1 [1] and at Galanin receptor type 2 [2] was “Not Active” each time.

Regarding `COc1ccc(Nc2nc(NCC3CCCCC3)cc(Nc3ccc(OC)c(F)c3)n2)cc1`, the negative logarithm of the IC50 (pIC50) at Galanin receptor type 1 [3] was 5.42. Further, the inhibition in test [4] and in test [5] was > 50% throughout. In addition, the IC50 entry on Galanin receptor type 2 [2] is “Not Active”.

As to `COc1ccc(Nc2nc(Nc3ccc(OC)c(F)c3)cc(N3CCCCC3C)n2)cc1` (centres undefined), the IC50 entry on Galanin receptor type 1 [1] and on Galanin receptor type 2 [2] was “Not Active” in each case.

At Galanin receptor type 1 [3], `COc1ccc(Nc2nc(Nc3ccc(OC)c(F)c3)cc(N3CCN(c4ncccn4)CC3)n2)cc1` had a pIC50 of 5.42. Besides, the IC50 entry on Galanin receptor type 2 [2] is “Not Active”.

Regarding `COc1ccc(Nc2nc(Nc3ccc(OC(F)F)cc3)cc(N3CCCCC3)n2)cc1`, the IC50 entry on Galanin receptor type 1 [1] and at Galanin receptor type 2 [2] was “Not Active” throughout.

Consider `FC(F)(F)Oc1ccc(Nc2cc(Nc3ccccc3)nc(N3CCCCC3)n2)cc1`, for which the IC50 entry on Galanin receptor type 1 [1] and on Galanin receptor type 2 [2] was “Not Active” throughout.

Consider `COc1ccc(Nc2nc(Nc3cccc(OC(F)F)c3)cc(N3CCCCC3)n2)cc1`, for which the inhibition in test [4] and in test [5] was > 50% throughout. Moreover, the IC50 entry on Galanin receptor type 1 [1] is recorded as “Not Active”. At Galanin receptor type 2 [6], the negative logarithm of the IC50 (pIC50) was 6.27.

Consider `COc1ccc(Nc2nc(Nc3ccc(OC)c(F)c3)cc(N3CCCC3)n2)cc1`, for which the IC50 result at Galanin receptor type 1 [1] and on Galanin receptor type 2 [2] was “Not Active” each time.

With `FC(F)Oc1ccc(Nc2cc(Nc3ccccc3)nc(N3CCCCC3)n2)cc1`, the inhibition in test [4] and in test [5] was > 50% each time. Moreover, the IC50 entry at Galanin receptor type 1 [1] is on record as “Not Active”. On Galanin receptor type 2 [6], this compound gave a pIC50 of 5.47.

Compound `COc1ccc(Nc2nc(Nc3ccc(OC)c(F)c3)cc(N3CCC(N4CCCCC4)CC3)n2)cc1` had a pIC50 at Galanin receptor type 1 [3] of 4.80. The IC50 result at Galanin receptor type 2 [2] is given as “Not Active”.

On to `COc1ccc(Nc2nc(NCc3cccc(C(F)(F)F)c3)cc(N3CCCCC3)n2)cc1`, for which the inhibition in test [4] and in test [5] was > 50% each time. Further, on Galanin receptor type 1 [1], the IC50 entry is on record as “Not Active”. The same compound gave a pIC50 on Galanin receptor type 2 [6] of 5.71.

With `COc1ccc(Nc2nc(Nc3ccc(C(F)(F)F)cc3)cc(N3CCCCC3)n2)cc1`, the inhibition in test [4] and in test [5] was > 50% throughout. Besides, at Galanin receptor type 1 [1], the IC50 result is given as “Not Active”. Further, the pIC50 at Galanin receptor type 2 [6] is 6.11.
